Series [1] deals with T1, Muscarinic acetylcholine receptor M1 (Homo sapiens) (UniProt P11229).
T1 sequence (whole entry): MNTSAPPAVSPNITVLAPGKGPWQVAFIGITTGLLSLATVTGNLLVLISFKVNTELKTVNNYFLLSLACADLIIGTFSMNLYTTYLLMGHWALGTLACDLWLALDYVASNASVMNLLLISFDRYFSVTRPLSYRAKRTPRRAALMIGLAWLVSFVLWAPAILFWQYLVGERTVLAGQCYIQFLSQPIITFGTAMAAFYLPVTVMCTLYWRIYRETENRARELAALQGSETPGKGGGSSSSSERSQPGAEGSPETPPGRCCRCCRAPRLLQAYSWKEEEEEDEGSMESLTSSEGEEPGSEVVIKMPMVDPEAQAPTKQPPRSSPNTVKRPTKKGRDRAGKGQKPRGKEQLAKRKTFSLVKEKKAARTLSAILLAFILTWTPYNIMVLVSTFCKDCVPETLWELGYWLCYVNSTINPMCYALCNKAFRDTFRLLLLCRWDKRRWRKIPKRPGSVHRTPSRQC
Description: Allosteric modulation of human muscarinic M1 receptor expressed in CHO cells assessed as effect on acetylcholine-induced calcium mobilization by FLIPR assay. Format: functional, cell-based. Put shortly:
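Human M1-expressing CHO cells; test compound added with an EC20 concentration of acetylcholine; calcium mobilization read on FLIPR384. Inflection point (IP) derived; percent max is the maximum potentiated EC20 response. Values are the mean of at least two experiments; interassay variability ±30% for IP unless otherwise noted.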

In series [2] the target is T1, Muscarinic acetylcholine receptor M1 (Homo sapiens). Put plainly: Allosteric modulation of human muscarinic M1 receptor expressed in CHO cells assessed as effect on acetylcholine-induced calcium mobilization by FLIPR assay relative to 1-Biphenyl-4-ylmethyl-4-oxo-1,4-dihydro-quinoline-3-carboxylic acid. Format: functional, cell-based. Background: Calcium assays in cells follow changes in intracellular calcium, usually with a dye or a luminescent sensor.

Series [3] is described as follows: Plasma concentration in Sprague-Dawley rat at 10 mg/kg, po after 2 hrs.
Series [4] is described as follows: Ratio of drug level in brain to plasma Sprague-Dawley rat at 10 mg/kg, po after 2 hrs.
The nature of series [5]: Drug level Sprague-Dawley rat brain at 10 mg/kg, po after 2 hrs.
Series [6] can be described thus: Drug level Sprague-Dawley rat cerebrospinal fluid at 10 mg/kg, po after 2 hrs.
Series [7] deals with T1, Muscarinic acetylcholine receptor M1 (Homo sapiens). Description: Potentiation of human muscarinic M1 receptor expressed in CHO cells assessed as effect on acetylcholine-induced calcium mobilization by FLIPR assay at 30 uM.

Experimental findings from ChEMBL document CHEMBL1153183, “Pyridine containing M(1) positive allosteric modulators with reduced plasma protein binding” (Bioorg Med Chem Lett, 2010) are described below.

The structures appear in SMILES notation.

As usually defined, the Emax is the maximal effect, on the per cent scale that the assay sets. The term Kp denotes the ratio of the level in a tissue or fluid to that in plasma or blood.

As to `COc1ccc(Cn2cc(C(=O)O)c(=O)c3ccccc32)cc1`, the IP in series [1] was found to be 660 nM.

Consider `O=C(O)c1cn(Cc2ccc(-c3ccc(Cl)nc3)nc2)c2c(F)cccc2c1=O`, for which, in series [1], the IP is 169 nM. With `CN(C)c1ccc(-c2ccc(Cn3cc(C(=O)O)c(=O)c4cccc(F)c43)nc2)cn1`, the IP in series [1] came to 82 nM. Turning to `CS(=O)(=O)c1cccc(-c2ccc(Cn3cc(C(=O)O)c(=O)c4cccc(F)c43)nc2)c1`, the IP in series [1] was determined as 97 nM.

As to `O=C(O)c1cn(Cc2ccc(-c3ccc(F)nc3)nc2)c2c(F)cccc2c1=O`, the IP in series [1] worked out at 202 nM. Regarding `O=C(O)c1cn(Cc2ccc(-c3ccccc3)nn2)c2c(F)cccc2c1=O`, the Emax in series [2] was found to be 97%. Also, the IP in series [1] is 390 nM. As to `CN(C)c1cccc(-c2ccc(Cn3cc(C(=O)O)c(=O)c4cccc(F)c43)cn2)c1`, the IP in series [1] came to 130 nM. With `CS(=O)(=O)c1cccc(-c2ccc(Cn3cc(C(=O)O)c(=O)c4cccc(F)c43)cn2)c1`, the concentration at 2 h in series [3] was 382 nM; in series [5], 154 nM. The partition ratio (Kp) at 2 h in series [4] was 0.4. For the same compound, the IP in series [1] was 28 nM. As to `Nc1ccc(-c2ccc(Cn3cc(C(=O)O)c(=O)c4cccc(F)c43)nc2)cn1`, in series [1], the IP worked out at 200 nM. Consider `Cn1cc(-c2ccc(Cn3cc(C(=O)O)c(=O)c4c(F)ccc(F)c43)nc2)cn1`, for which the IP in series [1] was 114 nM. Still for that read-out and setting: the value for `Nc1cccc(-c2ccc(Cn3cc(C(=O)O)c(=O)c4cccc(F)c43)cn2)c1` was 21 nM. Regarding `O=C(O)c1cn(Cc2ccc(-c3ccc4[nH]ccc4c3)nn2)c2c(F)cccc2c1=O`, in series [1], the IP came to 8660 nM. For the compound `O=C(O)c1cn(Cc2ccc(-c3ccccc3)nc2)c2c(F)cccc2c1=O`, in series [2], the maximal response (Emax) came out at 97%. Also, the IP in series [1] is 604 nM.

For the compound `Cn1cc(-c2ccc(Cn3cc(C(=O)O)c(=O)c4cccc(F)c43)nc2)cn1`, the concentration at 2 h in series [3] is 33300 nM; in series [6], 40 nM; in series [5], 430 nM. For the same compound, the Kp at 2 h in series [4] was determined as 0.03. Moreover, in series [1], the IP was 160 nM. In series [7], the fold change (FC) was 37.

Turning to `CS(=O)(=O)c1ccccc1-c1ccc(Cn2cc(C(=O)O)c(=O)c3cccc(F)c32)nc1`, the IP in series [1] worked out at 97 nM. On the same count and under the same terms, the figure for `O=C(O)c1cn(Cc2ccc(-c3ccc4[nH]ccc4c3)nc2)c2c(F)cccc2c1=O` is 65 nM; for `O=C(O)c1cn(Cc2ccc(-c3ccc(F)cc3)cn2)c2c(F)cccc2c1=O` it is 67 nM.

As for `O=C(O)c1cn(Cc2ccc(-c3cccnc3)nn2)c2c(F)cccc2c1=O`, in series [1], the IP was found to be 778 nM. As for `Nc1cccc(-c2ccc(Cn3cc(C(=O)O)c(=O)c4cccc(F)c43)nc2)c1`, the IP in series [1] is 21 nM. Moreover, the fold change (FC) in series [7] was 45. For the compound `CC(=O)Nc1ccc(-c2ccc(Cn3cc(C(=O)O)c(=O)c4cccc(F)c43)nc2)cc1`, in series [1], the IP was 78 nM. Same read-out and setting: the figure for `O=C(O)c1cn(Cc2ccc(-c3ccc(F)cc3)nn2)c2c(F)cccc2c1=O` is 466 nM. On to `O=C(O)c1cn(Cc2cnc(-c3ccccc3)nc2)c2c(F)cccc2c1=O`, for which the Emax in series [2] came out at 88%. Moreover, the IP in series [1] came to 4000 nM. For `CS(=O)(=O)c1ccc(-c2ccc(Cn3cc(C(=O)O)c(=O)c4cccc(F)c43)nc2)cc1`, the IP in series [1] turned out to be 260 nM. In addition, the fold change (FC) in series [7] came to 33.

Consider `CN(C)c1cccc(-c2ccc(Cn3cc(C(=O)O)c(=O)c4cccc(F)c43)nc2)c1`, for which, in series [1], the IP stood at 110 nM. On the same count and under the same terms, the figure for `O=C(O)c1cn(Cc2ccc(-c3ccnc(Cl)c3)cn2)c2c(F)cccc2c1=O` is 169 nM. As to `O=C(O)c1cn(Cc2ncc(-c3ccccc3)cn2)c2c(F)cccc2c1=O`, the Emax in series [2] turned out to be 90%. Also, in series [1], the IP was 2320 nM. In the case of `O=C(O)c1cn(Cc2ccc(-c3cncc(F)c3)cn2)c2c(F)cccc2c1=O`, the IP in series [1] came to 680 nM.

Turning to `O=C(O)c1cn(Cc2ccc(-c3cccs3)cn2)c2c(F)cccc2c1=O`, in series [1], the IP was 150 nM. Consider `COc1cccc(-c2ccc(Cn3cc(C(=O)O)c(=O)c4cccc(F)c43)nc2)c1`, for which, in series [1], the IP is 89 nM. In the case of `O=C(O)c1cn(Cc2ccc(-c3cccnc3)cn2)c2c(F)cccc2c1=O`, the values for the concentration at 2 h in series [3], in series [6] and in series [5] were 2790 nM, 25 nM and 154 nM, respectively. Besides, the partition ratio (Kp) at 2 h in series [4] came to 0.05. For the same compound, in series [1], the IP was determined as 370 nM.

On to `O=C(O)c1cn(Cc2ccc(-c3ccccc3)cn2)c2c(F)cccc2c1=O`, for which the Emax in series [2] came to 80%. The IP in series [1] stood at 153 nM. In series [7], the fold change (FC) amounted to 37.

In the case of `O=C(O)c1cn(Cc2ccc(-c3ccc4[nH]ccc4c3)cn2)c2c(F)cccc2c1=O`, the IP in series [1] came out at 57 nM. On the same count and under the same terms, the value for `O=C(O)c1cn(Cc2ccc(-c3ccc(F)cc3)nc2)c2c(F)cccc2c1=O` was 190 nM; that for `CS(=O)(=O)c1cccc(-c2ccc(Cn3cc(C(=O)O)c(=O)c4cccc(F)c43)nn2)c1` was 1540 nM.

Take `O=C(O)c1cn(Cc2cnc(-c3ccccc3)cn2)c2c(F)cccc2c1=O`: the Emax in series [2] is 85%. In series [1], the IP was found to be 1300 nM. On to `O=C(O)c1cn(Cc2ccc(-c3ccc(F)nc3)cn2)c2c(F)cccc2c1=O`, for which the concentration at 2 h was determined as 12800 nM in series [3], 97 nM in series [6] and 311 nM in series [5]. Besides, in series [4], the Kp at 2 h came to 0.05. Moreover, the IP in series [1] is 100 nM. Further, the fold change (FC) in series [7] came to 81.
